Data reported in ChEMBL document CHEMBL4402600, “Discovery of a Dual Tubulin Polymerization and Cell Division Cycle 20 Homologue Inhibitor via Structural Modification on Apcin” (J Med Chem, 2020).

Tests used:
Format in all cases: functional, cell-based
MCF7 = assay: Cytotoxicity in human MCF7 cells assessed as reduction in cell viability incubated for 48 hrs by MTT assay; conditions: MCF7, 48 h
In short: (§1)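 Cells grown at 37°C, 5% CO₂ (HepG2, OVCAR-3, Caov-3 in DMEM + 10% FBS; A549, HeLa, A375, MCF-7 in RPMI 1640 + 10% FBS). Seeded at 4-5×10³/well in triplicate, adhered overnight, exposed to 0.03–300 μM (DMSO <0.1%) for 48 h. MTT added for 4 h, formazan dissolved in DMSO, absorbance read. IC50 from dose–response curves, mean ± SD of at least three independent experiments.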

A-375 = assay: Cytotoxicity in human A375 cells assessed as reduction in cell viability incubated for 48 hrs by MTT assay; conditions: A-375, 48 h; in short: as §1
A549 = assay: Cytotoxicity in human A549 cells assessed as reduction in cell viability incubated for 48 hrs by MTT assay; conditions: A549, 48 h; in short: as §1
HepG2 = assay: Cytotoxicity in human HepG2 cells assessed as reduction in cell viability incubated for 48 hrs by MTT assay; conditions: HepG2, 48 h; in short: as §1
HeLa = assay: Cytotoxicity in human HeLa cells assessed as reduction in cell viability incubated for 48 hrs by MTT assay; in short: as §1
OVCAR-3 = assay: Cytotoxicity in human OVCAR3 cells assessed as reduction in cell viability incubated for 48 hrs by MTT assay; conditions: OVCAR-3, 48 h; in short: as §1
Caov-3 cell line = assay: Cytotoxicity in human Caov3 cells assessed as reduction in cell viability incubated for 48 hrs by MTT assay; conditions: Caov-3, 48 h; in short: as §1

SMILES	IC50 (MCF7) [µM]	IC50 (A-375) [µM]	IC50 (A549) [µM]	IC50 (HepG2) [µM]	IC50 (HeLa) [µM]	IC50 (OVCAR-3) [µM]	IC50 (Caov-3 cell line) [µM]
CCOC(=O)NC(n1cnc2c(N)nc(Cl)nc21)C(Cl)(Cl)Cl (configuration not stated)	87.2	125	59.7	59	152	132	92.9
Cc1ncc([N+](=O)[O-])n1CCOC(=O)NC(Nc1nc(Cl)cc(Cl)n1)C(Cl)(Cl)Cl (configuration not stated)	32.4	8.1	49.5	23.3	15.6	17	22.5
Nc1nc(Cl)nc2c1ncn2C(NC(=O)OCc1ccccc1)C(Cl)(Cl)Cl (configuration not stated)	138	> 300	78.5	> 300	> 300	37.9	65
Cc1ncc([N+](=O)[O-])n1CCOC(=O)NC(n1cnc2c(N(C)C)ncnc21)C(Cl)(Cl)Cl (configuration not stated)	> 300	27.3	191	> 300	160	> 300	264
Cc1ncc([N+](=O)[O-])n1CCOC(=O)NC(Nc1nccc(Cl)n1)C(Cl)(Cl)Cl (configuration not stated)	> 300	20	94.9	> 300	> 300	> 300	> 300
Cc1ncc([N+](=O)[O-])n1CCOC(=O)NC(Nc1cc2ccccc2cn1)C(Cl)(Cl)Cl (configuration not stated)	141	12.5	84.3	26	38.9	109	95.2
Cc1ncc([N+](=O)[O-])n1CCOC(=O)NC(n1cnc2c(NC(=O)c3ccccc3)ncnc21)C(Cl)(Cl)Cl (configuration not stated)	> 300	> 300	244	> 300	> 300	225	> 300
Cc1ncc([N+](=O)[O-])n1CCOC(=O)NC(Nc1nccc2ccccc12)C(Cl)(Cl)Cl (configuration not stated)	> 300	37.3	> 300	46.8	> 300	61.4	81.1
Cc1ncc([N+](=O)[O-])n1CCOC(=O)NC(Nc1ccc2ccccc2n1)C(Cl)(Cl)Cl (configuration not stated)	99.6	14	47.5	22.7	9.1	90.1	72.6
COc1ccnc(NC(NC(=O)OCCn2c([N+](=O)[O-])cnc2C)C(Cl)(Cl)Cl)n1 (configuration not stated)	186	44.1	264	79.8	128	198	157
Nc1nc(F)nc2c1ncn2C(NC(=O)OCCc1ccccn1)C(Cl)(Cl)Cl (configuration not stated)	1	0.4	3.5	1	3	0.8	1.1
Cc1ncc([N+](=O)[O-])n1CCOC(=O)NC(Nc1nc(Cl)c(N)c(Cl)n1)C(Cl)(Cl)Cl (configuration not stated)	20.6	14	31.9	25.8	17.5	21.1	19.2
Cc1ncc([N+](=O)[O-])n1CCOC(=O)NC(n1cnc2c(OCc3ccccc3)nc(N)nc21)C(Cl)(Cl)Cl (configuration not stated)	89.1	> 300	146	71.1	> 300	> 300	> 300
CCOC(=O)NC(n1cnc2c(N)nc(F)nc21)C(Cl)(Cl)Cl (configuration not stated)	0.8	1.8	0.5	1.4	0.9	0.5	0.6
Cc1ncc([N+](=O)[O-])n1CCOC(=O)NC(Nc1nccc(=O)[nH]1)C(Cl)(Cl)Cl (configuration not stated)	> 300	> 300	> 300	> 300	> 300	> 300	> 300
Nc1nc(N)c2ncn(C(NC(=O)OCCc3ccccn3)C(Cl)(Cl)Cl)c2n1 (configuration not stated)	136	300	270	28.1	220	30.9	29.7
Cc1ncc([N+](=O)[O-])n1CCOC(=O)NC(n1cnc2c(Cl)nc(F)nc21)C(Cl)(Cl)Cl (configuration not stated)	62.1	121	> 300	55.1	> 300	> 300	> 300
Cc1ncc([N+](=O)[O-])n1CCOC(=O)NC(n1cnc2ccccc21)C(Cl)(Cl)Cl (configuration not stated)	> 300	> 300	> 300	> 300	214	> 300	> 300
Nc1nc(N)c2ncn(C(NC(=O)OCCN3CCOCC3)C(Cl)(Cl)Cl)c2n1 (configuration not stated)	125	94.7	47.2	8.6	47.5	11.5	10.5
Cc1ccnc(NC(NC(=O)OCCn2c([N+](=O)[O-])cnc2C)C(Cl)(Cl)Cl)n1 (configuration not stated)	152	37.5	27.3	31.2	94.7	164	155
Cc1ncc([N+](=O)[O-])n1CCOC(=O)NC(Nc1nccc(N)n1)C(Cl)(Cl)Cl (configuration not stated)	> 300	> 300	> 300	> 300	> 300	> 300	> 300
Cc1ncc([N+](=O)[O-])n1CCOC(=O)NC(n1cnc2c(Cl)nc(Cl)nc21)C(Cl)(Cl)Cl (configuration not stated)	218	68.5	72.8	54.6	142	162	224
Cn1c([N+](=O)[O-])cnc1COC(=O)NC(n1cnc2c(N)nc(Cl)nc21)C(Cl)(Cl)Cl (configuration not stated)	53.3	1.2	61.4	43.8	51.2	70.4	64.3
Cc1ncc([N+](=O)[O-])n1CCOC(=O)NC(n1cnc2c(N)nc(N)nc21)C(Cl)(Cl)Cl (configuration not stated)	> 300	170	> 300	19.7	120	> 300	> 300
O=C(NC(n1ncc2c(O)ncnc21)C(Cl)(Cl)Cl)OCCc1ccccn1 (configuration not stated)	> 300	> 300	> 300	271	> 300	> 300	> 300
Cc1ncc([N+](=O)[O-])n1CCOC(=O)NC(n1cnc2c(Cl)nc(N)nc21)C(Cl)(Cl)Cl (configuration not stated)	> 300	> 300	> 300	> 300	57.3	> 300	> 300
